Reference: ChEMBL document CHEMBL2040780, “Antiarrhythmic properties of phenylpiperazine derivatives of phenytoin with α₁-adrenoceptor affinities” (Bioorg Med Chem, 2012)
The source made the active and inactive calls.

Columns and labels:
Rattus norvegicus [1] = assay: Antiarrhythmic activity in iv dosed Wistar rat assessed as protection against adrenaline-induced arrhythmia administered 15 mins prior to adrenaline-challenge; type: functional; conditions: Heart
Summary of the method: (§1)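 Szekeres model in male Wistar rats anaesthetised with thiopental (60 mg/kg ip). Test compound given iv in water (2.5–10 mg/kg) 15 min before adrenaline 20 µg/kg iv. Scored for extrasystoles, bigeminy and mortality; activity means no premature beats and inhibited arrhythmia versus controls.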

Rattus norvegicus [2] = assay: Antiarrhythmic activity in Wistar rat assessed as effect on heart beat at 10 mg/kg, iv after 5 mins; type: functional
Summary of the method: (§2)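 Male Wistar rats (180–250 g), anaesthetised with thiopental 60 mg/kg ip. Standard lead II ECG recorded at 50 mm/s just before dosing and at 1, 5 and 15 min after. Heart rate and P–Q, Q–T and QRS intervals were read. n=6 per group, mean ± SEM, one-way ANOVA.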

Rattus norvegicus [3] = assay: Cardiotoxicity in Wistar rat assessed as effect on QRS interval at 10 mg/kg, iv after 5 mins; type: toxicity, organism-based; design: dose 10 mg/kg, route intravenous; conditions: in vivo; summary of the method: as §2
Rattus norvegicus [4] = assay: Hypotensive activity in normotensive Wistar rat assessed as decrease in diastolic blood pressure at 2.5 to 10 mg/kg, iv at 1 min; type: organism-based, Artery; design: dose 2.5-10 mg/kg, route intravenous; conditions: in vivo
Summary of the method: (§3)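 Right carotid artery cannulated with heparin-saline-filled tubing for blood pressure recording. After 5 min stabilisation, compound injected iv into the caudal vein (2.5–10 mg/kg, 1 ml/kg). Systolic and diastolic pressure followed for 60 min. n=6 per group, mean ± SEM, one-way ANOVA.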

Rattus norvegicus [5] = assay: Cardiotoxicity in Wistar rat assessed as effect on Q-T interval at 10 mg/kg, iv after 1 min; type: toxicity, organism-based; design: dose 10 mg/kg, route intravenous; conditions: in vivo; summary of the method: as §2
Rattus norvegicus [6] = assay: Antiarrhythmic activity in barium chloride-induced Wistar rat arrhythmia model assessed as protection against mortality at 2.5 to 10 mg/kg, iv administered 15 mins prior to barium chloride-challenge; type: functional, organism-based; conditions: Heart
Summary of the method: (§4)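 Szekeres model in male Wistar rats. Activity is gradual disappearance of arrhythmia with restored sinus rhythm; protection against disturbances and death scored. Groups of 6 animals.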

Rattus norvegicus [7] = assay: Antiarrhythmic activity in Wistar rat assessed as protection against adrenaline-induced extrasystoles at 2.5 to 10 mg/kg, iv administered 15 mins prior to adrenaline-challenge; type: functional, organism-based; conditions: Heart; summary of the method: as §1
Rattus norvegicus [8] = assay: Antiarrhythmic activity in Wistar rat assessed as protection against adrenaline-induced bigeminy at 2.5 to 10 mg/kg, iv administered 15 mins prior to adrenaline-challenge; type: functional, organism-based; conditions: Heart; summary of the method: as §1
Rattus norvegicus [9] = assay: Cardiotoxicity in Wistar rat assessed as effect on P-Q interval at 10 mg/kg, iv after 15 mins; type: toxicity, organism-based; design: dose 10 mg/kg, route intravenous; conditions: in vivo, 0.25 h; summary of the method: as §2
Rattus norvegicus [10] = assay: Hypotensive activity in normotensive Wistar rat assessed as decrease in systolic blood pressure at 2.5 to 10 mg/kg, iv after 1 min measured up to 60 mins; type: organism-based, Artery; design: dose 2.5-10 mg/kg, route intravenous; conditions: in vivo; summary of the method: as §3
Rattus norvegicus [11] = assay: Cardiotoxicity in Wistar rat assessed as effect on P-Q interval at 10 mg/kg, iv after 5 mins; type: toxicity, organism-based; design: dose 10 mg/kg, route intravenous; conditions: in vivo; summary of the method: as §2
Rattus norvegicus [12] = assay: Cardiotoxicity in Wistar rat assessed as effect on Q-T interval at 10 mg/kg, iv after 15 mins; type: toxicity, organism-based; design: dose 10 mg/kg, route intravenous; conditions: in vivo, 0.25 h; summary of the method: as §2
Rattus norvegicus [13] = assay: Antiarrhythmic activity in Wistar rat assessed as effect on heart beat at 10 mg/kg, iv after 15 mins; type: functional; summary of the method: as §2
Rattus norvegicus [14] = assay: Cardiotoxicity in Wistar rat assessed as effect on QRS interval at 10 mg/kg, iv after 1 min; type: toxicity, organism-based; design: dose 10 mg/kg, route intravenous; conditions: in vivo; summary of the method: as §2
Rattus norvegicus [15] = assay: Cardiotoxicity in Wistar rat assessed as effect on QRS interval at 10 mg/kg, iv after 15 mins; type: toxicity, organism-based; design: dose 10 mg/kg, route intravenous; conditions: in vivo, 0.25 h; summary of the method: as §2
[16] = target: T1, Adrenergic receptor alpha-1 (Rattus norvegicus, UniProt P15823+P23944+P43140); assay: Displacement of [3H]prazosin from alpha1 adrenoceptor in rat cerebral cortex after 30 mins by microbeta scintillation counting; type: tissue-based
T1 sequence (P15823 whole entry): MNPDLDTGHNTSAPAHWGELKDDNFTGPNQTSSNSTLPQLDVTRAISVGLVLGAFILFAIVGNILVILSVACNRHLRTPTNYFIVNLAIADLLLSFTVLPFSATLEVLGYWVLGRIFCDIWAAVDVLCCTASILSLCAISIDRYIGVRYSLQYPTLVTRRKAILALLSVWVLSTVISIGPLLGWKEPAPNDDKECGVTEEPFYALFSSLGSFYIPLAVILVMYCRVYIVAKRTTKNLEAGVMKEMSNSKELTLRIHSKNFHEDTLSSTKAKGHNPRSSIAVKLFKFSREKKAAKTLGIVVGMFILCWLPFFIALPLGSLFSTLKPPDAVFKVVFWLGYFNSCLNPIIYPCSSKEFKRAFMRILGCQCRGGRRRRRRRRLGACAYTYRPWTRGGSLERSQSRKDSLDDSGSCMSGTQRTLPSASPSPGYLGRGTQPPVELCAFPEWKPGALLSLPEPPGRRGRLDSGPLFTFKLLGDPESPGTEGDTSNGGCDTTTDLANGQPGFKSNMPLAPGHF
T1 sequence (P23944 whole entry): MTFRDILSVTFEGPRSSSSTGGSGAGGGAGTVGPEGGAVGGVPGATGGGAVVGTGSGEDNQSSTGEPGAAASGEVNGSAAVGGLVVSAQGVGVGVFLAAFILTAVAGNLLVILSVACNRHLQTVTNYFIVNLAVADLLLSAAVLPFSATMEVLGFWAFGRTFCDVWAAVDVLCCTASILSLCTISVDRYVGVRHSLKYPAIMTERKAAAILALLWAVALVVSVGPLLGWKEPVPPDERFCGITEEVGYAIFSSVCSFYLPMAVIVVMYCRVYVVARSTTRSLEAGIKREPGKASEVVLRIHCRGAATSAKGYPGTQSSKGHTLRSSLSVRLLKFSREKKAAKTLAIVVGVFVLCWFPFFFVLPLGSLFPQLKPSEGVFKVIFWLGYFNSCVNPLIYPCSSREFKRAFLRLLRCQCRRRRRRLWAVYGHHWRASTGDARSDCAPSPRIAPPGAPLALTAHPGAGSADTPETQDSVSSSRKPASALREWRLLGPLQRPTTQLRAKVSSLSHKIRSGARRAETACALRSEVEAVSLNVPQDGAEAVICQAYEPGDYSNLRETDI
T1 sequence (P43140 whole entry): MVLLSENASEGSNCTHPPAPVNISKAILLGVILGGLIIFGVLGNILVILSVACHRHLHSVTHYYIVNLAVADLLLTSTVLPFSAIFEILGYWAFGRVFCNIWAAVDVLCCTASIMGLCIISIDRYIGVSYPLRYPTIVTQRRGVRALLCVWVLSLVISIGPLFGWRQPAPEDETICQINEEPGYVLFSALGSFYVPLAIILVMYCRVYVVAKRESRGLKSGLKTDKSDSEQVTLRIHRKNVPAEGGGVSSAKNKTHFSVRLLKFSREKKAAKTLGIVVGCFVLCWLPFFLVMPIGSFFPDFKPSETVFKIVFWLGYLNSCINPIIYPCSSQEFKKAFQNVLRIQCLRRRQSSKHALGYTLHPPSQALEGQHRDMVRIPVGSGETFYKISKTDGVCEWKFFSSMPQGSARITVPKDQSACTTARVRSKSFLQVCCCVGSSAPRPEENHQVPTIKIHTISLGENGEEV
Summary of the method: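 Rat cerebral cortex homogenised in ice-cold 50 mM Tris-HCl (pH 7.6 at 25 °C), washed twice at 20000×g and resuspended at 10 mg wet weight/ml. Incubated with [3H]prazosin (19.5 Ci/mmol) and test compound for 30 min at 25 °C. Nonspecific binding defined with 10 µM phentolamine. GF/B filtration, scintillation counting, three-parameter logistic competition fit.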

Rattus norvegicus [17] = assay: Antiarrhythmic activity in Wistar rat assessed as effect on heart beat at 10 mg/kg, iv after 1 min; type: functional; summary of the method: as §2
Rattus norvegicus [18] = assay: Hypotensive activity in normotensive Wistar rat assessed as decrease in diastolic blood pressure at 2.5 to 10 mg/kg, iv after 1 min measured up to 60 mins; type: organism-based, Artery; design: dose 2.5-10 mg/kg, route intravenous; conditions: in vivo; summary of the method: as §3
Rattus norvegicus [19] = assay: Hypotensive activity in normotensive Wistar rat assessed as decrease in systolic blood pressure at 2.5 to 10 mg/kg, iv at 1 min; type: organism-based, Artery; design: dose 2.5-10 mg/kg, route intravenous; conditions: in vivo; summary of the method: as §3
Rattus norvegicus [20] = assay: Cardiotoxicity in Wistar rat assessed as effect on Q-T interval at 10 mg/kg, iv after 5 mins; type: toxicity, organism-based; design: dose 10 mg/kg, route intravenous; conditions: in vivo; summary of the method: as §2
Rattus norvegicus [21] = assay: Cardiotoxicity in Wistar rat assessed as effect on P-Q interval at 10 mg/kg, iv after 1 min; type: toxicity, organism-based; design: dose 10 mg/kg, route intravenous; conditions: in vivo; summary of the method: as §2
Rattus norvegicus [22] = assay: Antiarrhythmic activity in iv dosed Wistar rat assessed as protection against barium chloride-induced extrasystoles administered 15 mins prior to barium chloride-challenge; type: functional; conditions: Heart; summary of the method: as §4
Rattus norvegicus [23] = assay: Antiarrhythmic activity in iv dosed barium chloride-induced Wistar rat arrhythmia model assessed as protection against mortality administered 15 mins prior to barium chloride-challenge; type: functional; conditions: Heart
Summary of the method: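 Male Wistar rats (180–250 g), groups of 6. Activity criterion: gradual disappearance of arrhythmia and restoration of sinus rhythm; protection against heart disturbances and death scored.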

Rattus norvegicus [24] = assay: Antiarrhythmic activity in dosed Wistar rat assessed as protection against barium chloride-induced fibrillation administered 15 mins prior to barium chloride-challenge; type: functional; conditions: Heart; summary of the method: as §4

| Structure (SMILES) | ED50 (Rattus norvegicus [1]) [mg/kg] | Activity (Rattus norvegicus [2]) [min⁻¹] | Activity (Rattus norvegicus [3]) [ms] | Activity (Rattus norvegicus [4]) | Activity (Rattus norvegicus [5]) [ms] | Activity (Rattus norvegicus [6]) | Activity (Rattus norvegicus [7]) | Activity (Rattus norvegicus [8]) | Activity (Rattus norvegicus [9]) [ms] | Activity (Rattus norvegicus [10]) | Activity (Rattus norvegicus [11]) [ms] | Activity (Rattus norvegicus [12]) [ms] | Activity (Rattus norvegicus [13]) [min⁻¹] | Activity (Rattus norvegicus [14]) [ms] | Activity (Rattus norvegicus [15]) [ms] | Activity (Rattus norvegicus [17]) [min⁻¹] | Activity (Rattus norvegicus [18]) | Activity (Rattus norvegicus [19]) | Activity (Rattus norvegicus [20]) [ms] | Activity (Rattus norvegicus [21]) [ms] | other results |
| --- | --- | --- | --- | --- | --- | --- | --- | --- | --- | --- | --- | --- | --- | --- | --- | --- | --- | --- | --- | --- | --- |
| COC(=O)CN1C(=O)N(CCCCN2CCN(c3ccccc3OC)CC2)C(c2ccccc2)(c2ccccc2)C1=O.Cl | 1.8 | 354.3 | 19.3 | Toxic | 74.6 | Active | Active | Active | 62.8 | Non-toxic | 63.3 | 75.6 | 357.8 | 19.6 | 19.5 | 355.8 | Non-toxic | Toxic | 73.3 | 62.6 | Ki [16]: 25 nM; pKi [16]: 7.6 |
| CCOC(=O)C(C)N1C(=O)N(CC(O)CN2CCN(c3ccccc3OC)CC2)C(c2ccccc2)(c2ccccc2)C1=O.Cl (racemic) | 0.41 | – | – | – | – | Active | Active | Active | – | – | – | – | – | – | – | – | – | – | – | – | – |
| COC(=O)CN1C(=O)N(CC(O)CN2CCN(c3ccccc3OC)CC2)C(c2ccccc2)(c2ccccc2)C1=O.Cl (racemic) | 0.69 | 262 | 18 | Toxic | 98 | – | Active | Active | 63 | Non-toxic | 63 | 74 | 261 | 20 | 17 | 268 | Non-toxic | Toxic | 76 | 64 | Activity (Rattus norvegicus [22]): inactive; Activity (Rattus norvegicus [23]): inactive; Activity (Rattus norvegicus [24]): inactive |
| COC(=O)C(C)N1C(=O)N(CC(O)CN2CCN(c3ccccc3OC)CC2)C(c2ccccc2)(c2ccccc2)C1=O.Cl (racemic) | 0.36 | 363 | 15 | Toxic | 82 | – | Active | Active | 57 | Non-toxic | 55 | 82 | 362 | 16 | 16 | 350 | Non-toxic | Toxic | 81 | 57 | Activity (Rattus norvegicus [22]): inactive; Activity (Rattus norvegicus [23]): inactive; Activity (Rattus norvegicus [24]): inactive |
